Results on two compounds are retold here after ChEMBL document CHEMBL5653630, “Activation of the p53-MDM4 regulatory axis defines the anti-tumour response to PRMT5 inhibition through its role in regulating cellular splicing” (Sci Rep, 2018).

For one experiment, the system named is BE(2)-C. Briefly: Antiproliferative activity against human BE2C cells assessed as cell growth inhibition incubated for 10 days. The class given is functional. Conditions: 240 h, time 10 day. The gist of the method: (§1)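 Cells kept in RPMI-1640 with 10% FBS, 2 mM L-alanyl-L-glutamine and 1 mM Na pyruvate (or a special medium) at 37°C, 5% CO2. Compound added 24 h after seeding, 10 concentrations in 3.16-fold dilution, 0.1% DMSO final. Medium replaced and cells re-dosed at 168 h; 240 h incubation. Nuclei fixed, dye-stained and imaged. gIC50 = growth midway between untreated and time-zero cell counts, from a 4-parameter fit.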

A further experiment has as its system A 172. Nature of the experiment: Antiproliferative activity against human A-172 cells assessed as cell growth inhibition incubated for 6 days by celltiter-glo assay. The class given is functional. Conditions: A 172, 144 h, time 6 day. In general terms: Cellular ATP, detected with luciferase, serves as a proxy for viable cell number.
Experiment [1] deals with Protein arginine N-methyltransferase 5 (Homo sapiens) (UniProt O14744). Briefly: Inhibition of PRMT5 in p53 knockout human Z138 cells at 1 to 100000 nM incubated for 3 to 6 days. Conditions: dose 1-100000 nM, time 3-6 day. It counts as cell-based.
Protein arginine N-methyltransferase 5 (Homo sapiens), sequence (O14744 whole entry): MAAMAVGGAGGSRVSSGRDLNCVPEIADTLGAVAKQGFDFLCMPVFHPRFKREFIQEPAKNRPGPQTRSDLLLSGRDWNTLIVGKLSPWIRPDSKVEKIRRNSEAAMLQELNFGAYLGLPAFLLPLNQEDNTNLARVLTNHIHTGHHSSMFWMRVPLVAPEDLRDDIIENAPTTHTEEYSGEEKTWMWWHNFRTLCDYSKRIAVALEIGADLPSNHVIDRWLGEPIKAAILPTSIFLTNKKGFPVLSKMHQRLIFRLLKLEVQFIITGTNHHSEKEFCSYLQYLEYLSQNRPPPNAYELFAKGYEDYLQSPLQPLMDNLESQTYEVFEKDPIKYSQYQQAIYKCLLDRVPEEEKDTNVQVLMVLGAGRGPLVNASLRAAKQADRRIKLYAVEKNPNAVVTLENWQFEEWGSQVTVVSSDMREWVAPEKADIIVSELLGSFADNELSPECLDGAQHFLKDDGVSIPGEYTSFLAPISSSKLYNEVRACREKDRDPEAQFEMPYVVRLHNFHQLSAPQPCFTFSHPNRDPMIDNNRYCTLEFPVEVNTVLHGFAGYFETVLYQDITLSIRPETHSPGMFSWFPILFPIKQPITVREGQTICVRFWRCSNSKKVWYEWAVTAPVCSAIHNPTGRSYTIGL
A further experiment concerns Capan-2. Nature of the experiment: Antiproliferative activity against human Capan-2 cells assessed as cell growth inhibition incubated for 10 days. The class given is functional. Particulars: Capan-2, 240 h, time 10 day. The gist of the method: (§2)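 Outsourced panel run in 384-well plates. Cells were grown in RPMI-1640/10% FBS or a special medium at 37°C, 5% CO2. Compound was added 24 h after seeding as a 10-point, 3.16-fold series in 0.1% DMSO. Medium was refreshed and cells re-dosed at 168 h, with a time-zero plate kept. At 240 h cells were fixed, nuclei stained and imaged. gIC50 is growth midway between untreated and time zero, from a 4-parameter fit.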

The subject of a further experiment is CFPAC-1. Briefly: Antiproliferative activity against human CFPAC-1 cells assessed as cell growth inhibition incubated for 10 days. The class given is functional. Conditions: CFPAC-1, 240 h, time 10 day. The method, boiled down: as §1
In a further experiment the test system is CGTH-W-1. Briefly: Antiproliferative activity against human CGTH-W-1 cells assessed as cell growth inhibition incubated for 10 days. It counts as functional. Conditions: CGTH-W-1, 240 h, time 10 day. The method, boiled down: as §1
A further experiment deals with HCT-15. Nature of the experiment: Antiproliferative activity against human HCT-15 cells assessed as cell growth inhibition incubated for 10 days. The class given is functional. Conditions: HCT-15, 240 h, time 10 day. The method, boiled down: as §2
The test system of the next experiment is PANC-1. Briefly: Antiproliferative activity against human PANC-1 cells assessed as cell growth inhibition incubated for 10 days. It counts as functional. Conditions: PANC-1, 240 h, time 10 day.
Experiment [2] is described as follows: Antiproliferative activity against human OCUG-1 cells assessed as cell growth inhibition incubated for 10 days. The class given is functional. Conditions: OCUG-1, 240 h, time 10 day.
A further experiment relates to U2OS. Briefly: Antiproliferative activity against human U2OS cells assessed as cell growth inhibition incubated for 10 days. It counts as functional. Conditions: 240 h, time 10 day.
The test system of another experiment is DLD-1. Briefly: Antiproliferative activity against human DLD-1 cells assessed as cell growth inhibition incubated for 10 days. It counts as functional. Conditions: DLD-1, 240 h, time 10 day. The method, boiled down: as §2
For the next experiment, the system named is EM-2. Nature of the experiment: Antiproliferative activity against human EM-2 cells assessed as cell growth inhibition incubated for 10 days. Conditions: EM-2, 240 h, time 10 day. It counts as functional. The method, boiled down: as §2
Experiment [3] concerns the target Protein arginine N-methyltransferase 5 (Homo sapiens) (UniProt O14744). Nature of the experiment: Inhibition of PRMT5 in human Z138 cells assessed as short MDM4 splicing at 200 to 1000 nM incubated for 3 days by RT-PCR analysis. The class given is cell-based. Conditions: dose 200-1000 nM, time 3.0 day.
The next experiment relates to HCT-8. Nature of the experiment: Antiproliferative activity against human HCT-8 cells assessed as cell growth inhibition incubated for 10 days. The class given is functional. Conditions: HCT-8, 240 h, time 10 day. The gist of the method:
as §2

For a further experiment, the system named is Hs 695T. Nature of the experiment: Antiproliferative activity against human Hs 695T cells assessed as cell growth inhibition incubated for 10 days. The class given is functional. Particulars: 240 h, time 10 day. The gist of the method:
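Eurofins panel, 384-well. Cells kept in RPMI-1640 with 10% FBS, 2 mM L-alanyl-L-glutamine and 1 mM Na pyruvate, or in a special medium, at 37°C under 5% CO2. Compound added 24 h after seeding as 10 concentrations in 3.16-fold steps, 0.1% DMSO final. Medium replaced and compound re-dosed at 168 h. After 240 h, cells fixed and nuclei stained for imaging. gIC50 = growth midway between untreated cells and time-zero count.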

The subject of a further experiment is HT-1080. Nature of the experiment: Antiproliferative activity against human HT-1080 cells assessed as cell growth inhibition incubated for 10 days. It counts as functional. Conditions: HT-1080, 240 h, time 10 day. The gist of the method:
as §2

A further experiment relates to SW1353. Briefly: Antiproliferative activity against human SW1353 cells assessed as cell growth inhibition incubated for 10 days. It counts as functional. Conditions: SW1353, 240 h, time 10 day.
The next experiment deals with AN3-CA. Nature of the experiment: Antiproliferative activity against human AN3-CA cells assessed as cell growth inhibition incubated for 10 days. Conditions: 240 h, time 10 day. It counts as functional. The method, boiled down: as §1
Another experiment has as its system RPMI-8226. Nature of the experiment: Antiproliferative activity against human RPMI-8226 cells assessed as cell growth inhibition incubated for 10 days. It counts as functional. Particulars: RPMI-8226, 240 h, time 10 day.
The subject of another experiment is L-428. Nature of the experiment: Antiproliferative activity against human L-428 cells assessed as cell growth inhibition incubated for 10 days. It counts as functional. Conditions: L-428, 240 h, time 10 day.
For the next experiment, the system named is JAR. Nature of the experiment: Antiproliferative activity against human JAR cells assessed as cell growth inhibition incubated for 10 days. It counts as functional. Particulars: 240 h, time 10 day. The gist of the method:
(§3)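 Eurofins-panel 10-day assay in 384-well plates. Cells grown in RPMI-1640 with 10% FBS, 2 mM L-alanyl-L-glutamine and 1mM Na pyruvate, or a special medium, at 37°C in 5% CO₂. Compound added 24 h after seeding, 10-point 3.16-fold series in 0.1% DMSO. Medium replaced and compound re-dosed at 168 h. Nuclei fixed and stained after 240 h, then imaged to give a relative cell count. gIC50 is the concentration giving growth midway between untreated and time-zero counts, from a 4-parameter fit.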

In the next experiment the test system is COR-L105. Nature of the experiment: Antiproliferative activity against human COR-L105 cells assessed as cell growth inhibition incubated for 10 days. Particulars: COR-L105, 240 h, time 10 day. It counts as functional. The gist of the method:
as §2

In a further experiment the test system is A498. Nature of the experiment: Antiproliferative activity against human A498 cells assessed as cell growth inhibition incubated for 10 days. Particulars: A498, 240 h, time 10 day. It counts as functional. The gist of the method:
as §1

A further experiment relates to NCI-H661. Nature of the experiment: Antiproliferative activity against human NCI-H661 cells assessed as cell growth inhibition incubated for 10 days. It counts as functional. Conditions: NCI-H661, 240 h, time 10 day.
In another experiment the test system is SNU1. Briefly: Antiproliferative activity against human SNU1 cells assessed as cell growth inhibition incubated for 10 days. It counts as functional. Conditions: SNU1, 240 h, time 10 day.
The next experiment deals with NCI-H292. Briefly: Antiproliferative activity against human NCI-H292 cells assessed as cell growth inhibition incubated for 10 days. It counts as functional. Conditions: NCI-H292, 240 h, time 10 day.
For a further experiment, the system named is K562. Nature of the experiment: Antiproliferative activity against human K562 cells assessed as cell growth inhibition incubated for 10 days. Particulars: K562, 240 h, time 10 day. It counts as functional. The gist of the method:
as §3

Another experiment deals with Z-138. Nature of the experiment: Induction of cell cycle arrest in p53 knockout human Z138 cells assessed as accumulation of cells at G1 phase at 50 to 500 nM incubated for 4 days. The class given is functional, cell-based. Conditions: dose 50-500 nM, time 4.0 day.
The subject of another experiment is MINO. Briefly: Induction of cell cycle arrest in human MINO cells assessed as increase in 2n cell population measured upto 5000 nM measured for 3 days by propidium iodide staining based flow cytometric analysis. The class given is functional. Conditions: time 3.0 day. On the technique in general: A flow cytometer gives signals particle by particle.
The test system of another experiment is Rec1. Nature of the experiment: Induction of cell cycle arrest in human REC1 cells assessed as increase in 2n cell population measured upto 5000 nM measured for 3 days by propidium iodide staining based flow cytometric analysis. It counts as functional. Particulars: time 3.0 day.

Each structure is given as a SMILES string. Calls of active or inactive are those of the source. The calls are words filed in the database; no cut-off is given here.

A word on the GI50: it is the concentration that inhibits growth by half. On to `O=C(NC[C@H](O)CN1CCc2ccccc2C1)c1ccnc(NC2CCC2)c1`, for which the 50% growth inhibitory concentration (GI50) in the experiment with BE(2)-C was determined as 803 nM; with A 172, 590 nM; in the experiment on Capan-2, 69.7 nM; in the experiment with CFPAC-1 it was 52.3 nM; in the experiment on CGTH-W-1, 82.2 nM; in the experiment with HCT-15, 68.4 nM. Further, the GI50 was 165 nM with PANC-1; 379 nM in [2]; 485 nM in the experiment on U2OS; 134 nM in the experiment with DLD-1; 94 nM with EM-2; 430 nM with HCT-8. The GI50 with Hs 695T was determined as 602 nM; with HT-1080, 53.5 nM; in the experiment on SW1353 it was 129 nM; in the experiment with AN3-CA, 254 nM; in the experiment with RPMI-8226, 58.4 nM; in the experiment on L-428, 330 nM. The GI50 turned out to be 485 nM in the experiment with JAR; 314 nM with COR-L105; 50.7 nM in the experiment with A498; 152 nM with NCI-H661; 1040 nM in the experiment on SNU1; 166 nM in the experiment with NCI-H292. Further, the GI50 with K562 stood at 146 nM. Further, the inhibition entry in [1] and in experiment [3] was “Active” throughout. Further, the outcome with Z-138 was Active.
Consider `CC(=O)N1CCC(Nc2cc(C(=O)NC[C@H](O)CN3CCc4ccccc4C3)ncn2)CC1` [PEMRAMETOSTAT], for which the outcome in the experiment with MINO and with Rec1 was inactive.
